Test results reported in ChEMBL document CHEMBL3259774, “Antimycobacterial activity of chiral aminoalcohols with camphane scaffold” (Eur J Med Chem, 2014).
In brackets after ≈: the same amount, converted by molar mass.

What follows are compounds tested on Mycobacterium tuberculosis (assay: Antimycobacterial activity against rifampicin and isoniazid-resistant Mycobacterium tuberculosis 43 assessed as growth inhibition).
Format: functional
Procedure, shortened: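 MDR strain 43, resistant to rifampicin and isoniazid, was a clinical isolate from an HIV-negative Bulgarian adult with pulmonary TB. Tested by the Canetti proportion method on Löwenstein–Jensen medium, with compound in DMSO added before coagulation. Colonies were compared with drug-free control as percent inhibition. MIC is the lowest concentration giving complete inhibition (0% growth).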
In the case of CC1(C)[C@@H]2CC[C@@]1([C@@H](O)CN1CCN(c3ccc(F)cc3)CC1)C(=O)C2, the MIC is reported as 0.55 µM (≈ 0.198 µg/mL).
CC1CCN(C[C@@H](O)[C@]23CC[C@H](CC2=O)C3(C)C)CC1 gave an MIC of 0.72 µM (≈ 0.201 µg/mL).
CC1(C)[C@@H]2CC[C@@]1([C@H](O)CN1CCN(c3ccc(F)cc3)CC1)C(=O)C2 was tested, and the MIC was 0.55 µM (≈ 0.198 µg/mL).
CC1(C)[C@@H]2CC[C@@]1([C@H](O)CN1CCN(c3ccc(Cl)cc3)CC1)C(=O)C2 showed an MIC of 0.27 µM (≈ 0.102 µg/mL).
With CC1(C)[C@@H]2CC[C@@]1([C@@H](O)CN1CCOCC1)C(=O)C2 the MIC was greater than 18.7 µM.
Compound CC1(C)[C@@H]2CC[C@@]1([C@@H](O)CN1CCCCC1)C(=O)C2 has an MIC of 18.9 µM (≈ 5.02 µg/mL).
